ChEMBL document CHEMBL1255381, “Golgicide A reveals essential roles for GBF1 in Golgi assembly and function” (Nat Chem Biol, 2009)
The source made the active and inactive calls. The calls are words filed in the database; no cut-off is given here.

Assays:
Vero [1] = test: Inhibition of GBF1 in african green monkey Vero cells assessed as rapid COPI redistribution from golgi at 10 uM after 5 mins by immunofluorescence method; format: cell-based; details: Chlorocebus sabaeus
Vero [2] = test: Inhibition of GBF1 in african green monkey Vero cells assessed as rapid AP-1 dispersal from golgi membranes at 10 uM after 5 mins by immunofluorescence method; format: cell-based; details: Chlorocebus sabaeus
Vero [3] = test: Inhibition of GBF1 in african green monkey Vero cells assessed as rapid GGA3 dispersal from trans golgi network at 10 uM after 5 mins by immunofluorescence method; format: cell-based; details: Chlorocebus sabaeus
Vero [4] = test: Inhibition of GBF1 in african green monkey Vero cells assessed as induction of betaCOP dispersal from golgi membranes at 10 uM after 5 mins by immunofluorescence method; format: cell-based; details: Chlorocebus sabaeus
Vero [5] = test: Inhibition of GBF1 in african green monkey Vero cells assessed as colocalization with ERGIC-53 marker in ER-golgi intermediate compartment by immunofluorescence method; format: cell-based; details: Chlorocebus sabaeus
Vero [6] = test: Effect on BIG1 distribution from golgi in african green monkey Vero cells by immunofluorescence method; format: functional, cell-based; details: Chlorocebus sabaeus
Vero [7] = test: Effect on BIG2 distribution from golgi in african green monkey Vero cells by immunofluorescence method; format: functional, cell-based; details: Chlorocebus sabaeus
Vero [8] = test: Inhibition of GBF1 in african green monkey Vero cells overexpressing BIG1 assessed as punctate and diffuse distribution of medial-Golgi marker giantin from golgi at 10 uM after 1 hr by immunofluorescence method; format: cell-based; details: Chlorocebus sabaeus
Vero [9] = test: Inhibition of GBF1 in african green monkey Vero cells overexpressing BIG1 assessed as distribution of trans-Golgi marker TGN46 from TGN at 10 uM after 1 hr by immunofluorescence method; format: cell-based; details: Chlorocebus sabaeus
MDCK [10] = test: Effect on golgi morphology in MDCK cells at 10 uM after 1 hr by immunofluorescence method; format: functional, cell-based; details: Canis lupus familiaris
Procedure, shortened: (§1)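 MDCK cells (EMEM, 10% FCS) and Vero cells, untreated or given compound 10 μM for 1 h; fixed and immunostained for βCOP and Golgi markers; distribution compared by immunofluorescence.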

MDCK [11] = test: Induction of betaCOP distribution from golgi membranes in MDCK cells at 10 uM after 1 hr by immunofluorescence method; format: functional, cell-based; details: Canis lupus familiaris; procedure, shortened: as §1
Vero [12] = test: Inhibition of GBF1 M832L mutant in african green monkey Vero cells assessed as effect on betaCOP localization from golgi at 100 uM by immunofluorescence method; format: cell-based; details: Chlorocebus sabaeus
Vero [13] = test: Inhibition of GBF1 M832L mutant in african green monkey Vero cells assessed as effect on TGN46 localization from golgi at 100 uM by immunofluorescence method; format: cell-based; details: Chlorocebus sabaeus
Vero [14] = test: Inhibition of GBF1 M832L mutant in african green monkey Vero cells assessed as effect on GM130 localization from golgi at 100 uM by immunofluorescence method; format: cell-based; details: Chlorocebus sabaeus
Vero [15] = test: Inhibition of GBF1 R843A mutant in african green monkey Vero cells mutant assessed as effect on change in golgi morphology at 10 uM after 1 hr by immunofluorescence method; format: cell-based; details: Chlorocebus sabaeus
Procedure, shortened: (§2)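 Vero cells transiently transfected (Lipofectamine 2000) with HA-tagged GBF1 wild type or R843A, K844A, Q845A or N846A mutant; after 36 h exposed 60 min to compound 10 μM, fixed, stained anti-HA and anti-giantin; Golgi morphology scored in expressing cells.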

Vero [16] = test: Inhibition of GBF1 Q845A mutant in african green monkey Vero cells mutant assessed as effect on change in golgi morphology at 10 uM after 1 hr by immunofluorescence method; format: cell-based; details: Chlorocebus sabaeus; procedure, shortened: as §2
Vero [17] = test: Inhibition of GBF1 N846A mutant in african green monkey Vero cells mutant assessed as effect on change in golgi morphology at 10 uM after 1 hr by immunofluorescence method; format: cell-based; details: Chlorocebus sabaeus; procedure, shortened: as §2
Vero [18] = test: Inhibition of GBF1 K844A mutant in african green monkey Vero cells mutant assessed as effect on change in golgi morphology at 10 uM after 1 hr by immunofluorescence method; format: cell-based; details: Chlorocebus sabaeus; procedure, shortened: as §2
Vero [19] = test: Inhibition of GBF1 in african green monkey Vero cells assessed as Arf1 activation at 10 uM after 1 hr; format: cell-based; details: Chlorocebus sabaeus
Vero [20] = test: Inhibition of Arf1 in african green monkey Vero cells assessed as decrease in Arf1-GTP levels at 10 ug/ml after 1 hr; format: cell-based; details: Chlorocebus sabaeus
Procedure, shortened: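 Vero cells transduced with adenoviral Arf1-V5, alone or with GBF1-ML-HA; next day reseeded, then 45 min at 37°C with medium, BFA 10 µg/ml or compound 10 μM. Lysates pulled down with GGA3 VHS-GAT-GST on glutathione agarose, 30 min 4°C; Arf1-GTP by anti-V5 Western, band densitometry, duplicate experiments averaged.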

Vero [21] = test: Inhibition of GBF1-M832L mutant in african green monkey Vero cells assessed as Arf1 activation at 10 uM after 1 hr; format: cell-based; details: Chlorocebus sabaeus
Vero [22] = test: Inhibition of GBF1 in african green monkey Vero cells assessed as tsVSVG-GFP transport to plasma membrane at 10 uM by immunofluorescence method; format: cell-based; details: Chlorocebus sabaeus
Procedure, shortened: (§3)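 Vero cells co-transfected with tsVSVG-GFP (ts045) and optionally GBF1-HA WT or M832L; held 12-16 h at 42°C for ER arrest, then cycloheximide 100 µg/ml plus compound 10 µM or BFA 10 µg/ml, shifted to 32°C for various times (up to 4 h); fixed, anti-HA stained, transport imaged.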

Vero [23] = test: Inhibition of GBF1-M832L mutant in african green monkey Vero cells assessed as tsVSVG-GFP transport to plasma membrane at 10 uM by immunofluorescence method; format: cell-based; details: Chlorocebus sabaeus; procedure, shortened: as §3
Vero [24] = test: Inhibition of GBF1 in african green monkey Vero cells assessed as colocalization of tsVSVG-GFP with […] at 10 uM by immunofluorescence method; format: cell-based; details: Chlorocebus sabaeus
Vero [25] = test: Inhibition of GBF1-M832L mutant in african green monkey Vero cells assessed as colocalization of tsVSVG-GFP with […] at 10 uM by immunofluorescence method; format: cell-based; details: Chlorocebus sabaeus
Vero [26] = test: Inhibition of GBF1 mediated NPY-GFP secretion in african green monkey Vero cells at 10 uM by immunofluorescence method; format: cell-based; details: Chlorocebus sabaeus
Vero [27] = test: Inhibition of GBF1-M832L mutant mediated NPY-GFP secretion in african green monkey Vero cells at 10 uM by immunofluorescence method; format: cell-based; details: Chlorocebus sabaeus
Vero [28] = test: Inhibition of GBF1 in african green monkey Vero cells assessed as inhibition of StxB-SS retrogade transport from endosomes to TGN at 10 uM by immunofluorescence method; format: cell-based; details: Chlorocebus sabaeus
Vero [29] = test: Inhibition of Arf1 in african green monkey Vero cells assessed as inhibition of StxB-SS retrogade transport from endosomes to TGN at 10 ug/ml by immunofluorescence method; format: cell-based; details: Chlorocebus sabaeus
Vero [30] = test: Inhibition of GBF1 M832L in african green monkey Vero cells assessed as inhibition of StxB-SS retrogade transport from endosomes to TGN at 10 uM by immunofluorescence method; format: cell-based; details: Chlorocebus sabaeus
Vero [31] = test: cells; format: functional, cell-based; details: Chlorocebus sabaeus, 0.5 h
Vero [32] = test: Inhibition of GBF1 in african green monkey Vero cells assessed as punctate and diffuse distribution of medial-Golgi marker giantin […] at 10 uM after 1 hr by immunofluorescence method; format: cell-based; details: Chlorocebus sabaeus
Vero [33] = test: Induction of GBF1 in african green monkey Vero cells assessed as punctate and diffuse distribution of cis-Golgi marker GM130 from TGN at 10 uM after 1 hr by immunofluorescence method; format: cell-based; details: Chlorocebus sabaeus
Vero [34] = test: Inhibition of Arf1 in african green monkey Vero cells assessed as punctate and diffuse distribution of medial-Golgi marker giantin at 10 ug/ml after 1 hr by immunofluorescence method; format: cell-based; details: Chlorocebus sabaeus
Vero [35] = test: Inhibition of GBF1 in african green monkey Vero cells assessed as giantin positive punctate structures in contact with Sec31-positive ER exit site at 10 uM after 1 hr by immunofluorescence method; format: cell-based; details: Chlorocebus sabaeus
Procedure, shortened: (§4)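 Vero cells given BFA 10 μg/ml or compound 10 μM for 60 min, fixed, co-stained for giantin and ER exit site marker Sec31; giantin puncta relative to ERES scored by immunofluorescence.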

Vero [36] = test: Inhibition of Arf1 in african green monkey Vero cells assessed as giantin positive punctate structures in contact with Sec31-positive ER exit site at 10 ug/ml after 1 hr by immunofluorescence method; format: cell-based; details: Chlorocebus sabaeus; procedure, shortened: as §4
Vero [37] = test: Effect on disruption of microtubules in african green monkey Vero cells at 10 uM after 30 mins by immunofluorescence method; format: functional, cell-based; details: Chlorocebus sabaeus
Procedure, shortened: (§5)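 Vero cells (DMEM, 10% FCS, 1% nonessential amino acids, 37°C, 5% CO2) exposed 30 min at 37°C to compound, DMSO, nocodazole or cytochalasin B; fixed and immunostained for microtubules or actin; scored by immunofluorescence microscopy.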

Vero [38] = test: Effect on depolymerization of actin microfilaments in african green monkey Vero cells at 10 uM after 30 mins by immunofluorescence method; format: functional, cell-based; details: Chlorocebus sabaeus; procedure, shortened: as §5
Vero [39] = test: Effect on transit of transferrin through endocytic and recycling pathway in african green monkey Vero cells at 10 uM after 1 hr by immunofluorescence method; format: functional, cell-based; details: Chlorocebus sabaeus

Fc1cc(F)c2c(c1)[C@H]1C=CC[C@H]1C(c1cccnc1)N2 (some centres undefined) [GOLGICIDE A]
inhibition (Vero [1]): Active
inhibition (Vero [2]): inactive
inhibition (Vero [3]): inactive
inhibition (Vero [4]): Active
inhibition (Vero [5]): Active
Activity (Vero [6]): inactive
Activity (Vero [7]): inactive
inhibition (Vero [8]): inactive
inhibition (Vero [9]): inactive
Activity (MDCK [10]): inactive
Activity (MDCK [11]): inactive
inhibition (Vero [12]): inactive
inhibition (Vero [13]): inactive
inhibition (Vero [14]): inactive
inhibition (Vero [15]): inactive
inhibition (Vero [16]): inactive
inhibition (Vero [17]): inactive
inhibition (Vero [18]): inactive
inhibition (Vero [19]): 34%
inhibition (Vero [20]): 75%
inhibition (Vero [21]): inactive
inhibition (Vero [22]): Active
inhibition (Vero [23]): inactive
inhibition (Vero [24]): Active
inhibition (Vero [25]): inactive
inhibition (Vero [26]): Active
inhibition (Vero [27]): inactive
inhibition (Vero [28]): Active
inhibition (Vero [29]): Active
inhibition (Vero [30]): Active
IC50 (Vero [31]): 3.3 µM
inhibition (Vero [32]): Active
Activity (Vero [33]): Active
inhibition (Vero [34]): Active
inhibition (Vero [35]): Active
inhibition (Vero [36]): Active
Activity (Vero [37]): inactive
Activity (Vero [38]): inactive
Activity (Vero [39]): inactive
